In article PMC4083110 (Molecular & Cellular Proteomics : MCP, 2014):
“Also recorded” adds a separate entry of the source.

What was measured:
[1] = test system: PIK3R-derived SH2 domains; experiment: FP saturation binding, domain family; parameters: species or system human; conditions: for recruitment of PIK3R (PI3KR) SH2 domains: FP, result in words
Outline: (§1)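 Multi-SH2 genes were used as tandem proteins that kept the linker residues. Automated high-throughput FP saturation binding was run against 178 synthetic phosphopeptides from RTK, GAB1 and androgen receptor tyrosine sites. Millipolarization readings were fitted to P_obs = Pmax·[Protein]/(K_D+[Protein]) by least squares regression to give K_D.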

Shp2/PTPN11 SH2 domain = biological target: T1, Shp2/PTPN11 SH2 domain (Homo sapiens, UniProt Q06124); experiment: FP saturation binding, construct not stated; conditions: result in words
T1 sequence (Q06124 2-593): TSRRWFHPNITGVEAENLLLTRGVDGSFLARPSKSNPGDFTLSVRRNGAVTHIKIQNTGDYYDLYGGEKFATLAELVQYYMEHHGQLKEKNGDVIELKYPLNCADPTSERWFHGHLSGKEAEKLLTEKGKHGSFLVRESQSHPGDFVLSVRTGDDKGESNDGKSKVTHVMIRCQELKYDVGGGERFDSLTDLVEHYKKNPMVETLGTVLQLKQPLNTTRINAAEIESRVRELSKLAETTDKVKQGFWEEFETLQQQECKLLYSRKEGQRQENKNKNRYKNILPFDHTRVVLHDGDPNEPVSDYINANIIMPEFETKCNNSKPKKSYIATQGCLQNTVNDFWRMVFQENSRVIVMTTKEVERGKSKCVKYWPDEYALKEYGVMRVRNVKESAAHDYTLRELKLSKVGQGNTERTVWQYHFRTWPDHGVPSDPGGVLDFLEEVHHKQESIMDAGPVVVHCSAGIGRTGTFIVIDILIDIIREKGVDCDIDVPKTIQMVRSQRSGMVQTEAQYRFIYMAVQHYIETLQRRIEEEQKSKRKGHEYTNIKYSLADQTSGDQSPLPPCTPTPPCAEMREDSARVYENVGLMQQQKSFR
Outline: as §1

[2] = test system: c-Src family kinase SH2 domains; experiment: FP saturation binding, domain family; parameters: species or system human; conditions: result in words
Outline: as §1

RASA1 SH2 domains = biological target: T2, RASA1 SH2 domains (Homo sapiens, UniProt P20936); experiment: FP saturation binding, construct not stated; conditions: result in words
T2 sequence (P20936 181-441 limits assumed): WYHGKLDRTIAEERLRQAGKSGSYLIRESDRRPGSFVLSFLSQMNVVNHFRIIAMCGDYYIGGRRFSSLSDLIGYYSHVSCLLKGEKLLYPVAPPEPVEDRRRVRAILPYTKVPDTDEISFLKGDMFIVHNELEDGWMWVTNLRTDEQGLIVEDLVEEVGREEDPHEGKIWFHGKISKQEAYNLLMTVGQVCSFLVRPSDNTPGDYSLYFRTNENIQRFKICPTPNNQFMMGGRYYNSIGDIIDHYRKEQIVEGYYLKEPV
Outline: as §1

PLCG2 SH2 domains = biological target: T3, PLCG2 SH2 domains (Homo sapiens, UniProt P16885); experiment: FP saturation binding, construct not stated; conditions: result in words
T3 sequence (P16885 532-735 limits assumed): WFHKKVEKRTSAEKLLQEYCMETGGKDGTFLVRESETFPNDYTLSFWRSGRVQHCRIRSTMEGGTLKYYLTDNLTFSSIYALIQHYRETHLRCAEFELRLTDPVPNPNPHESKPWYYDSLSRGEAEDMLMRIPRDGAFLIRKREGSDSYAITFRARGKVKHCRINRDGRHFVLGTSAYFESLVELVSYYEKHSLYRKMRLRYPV
Outline: as §1

PLCG1 SH2 domains = biological target: T4, PLCG1 SH2 domains (Homo sapiens, UniProt P19174); experiment: FP saturation binding, construct not stated; conditions: result in words
T4 sequence (P19174 550-756 limits assumed): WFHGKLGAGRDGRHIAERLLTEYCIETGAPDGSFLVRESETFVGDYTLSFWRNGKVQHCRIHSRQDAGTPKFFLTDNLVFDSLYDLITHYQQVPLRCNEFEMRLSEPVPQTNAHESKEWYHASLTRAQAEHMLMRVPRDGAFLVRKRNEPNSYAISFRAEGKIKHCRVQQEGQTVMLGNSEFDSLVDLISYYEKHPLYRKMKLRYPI
Outline: as §1

PIK3R3 SH2 domains = experiment: FP saturation binding, construct not stated; parameters: species or system human; conditions: result in words
Outline: as §1

PIK3R1 SH2 domains = PIK3R1 SH2 domains (Homo sapiens, UniProt P27986); experiment: FP saturation binding, construct not stated; conditions: result in words
Outline: as §1

CRK SH2 domain = CRK SH2 domain (Homo sapiens, UniProt P46108); experiment: FP saturation binding; conditions: result in words
Outline: as §1

SRC SH2 domain = SRC SH2 domain (Homo sapiens, UniProt P12931); experiment: FP saturation binding; conditions: result in words
Outline: as §1

SHC1 SH2 domain = biological target: T5, SHC1 SH2 domain (Homo sapiens, UniProt P29353); experiment: FP saturation binding; conditions: result in words
T5 sequence (P29353 488-579 limits assumed): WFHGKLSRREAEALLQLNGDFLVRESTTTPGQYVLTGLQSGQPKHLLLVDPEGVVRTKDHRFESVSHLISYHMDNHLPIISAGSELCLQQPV
Outline: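 Tandem SH2 proteins were kept with their linkers. Synthetic phosphotyrosine peptides were run in automated high-throughput FP saturation binding. Millipolarization was fitted to Pobs = Pmax·[Protein]/(KD+[Protein]) by least squares to give KD per protein/peptide pair.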

CRKL SH2 domain = CRKL SH2 domain (Homo sapiens, UniProt P46109); experiment: FP saturation binding; conditions: result in words
Outline: as §1

[3] = biological target: PIK3R3 (C-terminal domain), PIK3R3.C (Homo sapiens, UniProt Q92569); experiment: FP saturation binding; conditions: result in words
Outline: as §1

[4] = biological target: PLCG1 (NC tandem domain), PLCG1.NC (Homo sapiens, UniProt P19174); experiment: FP saturation binding; conditions: result in words
Outline: as §1

[5] = test system: 93 SH2 domains and 2 phosphotyrosine binding (PTB) domains; experiment: High throughput FP, whole domain panel; parameters: species or system human; conditions: result in words
Outline: as §1

Sequence of CRK SH2 domain (P46108 13-118 limits assumed): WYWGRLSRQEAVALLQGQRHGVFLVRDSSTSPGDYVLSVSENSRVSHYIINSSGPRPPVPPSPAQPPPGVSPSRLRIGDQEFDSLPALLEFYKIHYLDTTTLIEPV
Sequence of PIK3R1 SH2 domains (P27986 2-724): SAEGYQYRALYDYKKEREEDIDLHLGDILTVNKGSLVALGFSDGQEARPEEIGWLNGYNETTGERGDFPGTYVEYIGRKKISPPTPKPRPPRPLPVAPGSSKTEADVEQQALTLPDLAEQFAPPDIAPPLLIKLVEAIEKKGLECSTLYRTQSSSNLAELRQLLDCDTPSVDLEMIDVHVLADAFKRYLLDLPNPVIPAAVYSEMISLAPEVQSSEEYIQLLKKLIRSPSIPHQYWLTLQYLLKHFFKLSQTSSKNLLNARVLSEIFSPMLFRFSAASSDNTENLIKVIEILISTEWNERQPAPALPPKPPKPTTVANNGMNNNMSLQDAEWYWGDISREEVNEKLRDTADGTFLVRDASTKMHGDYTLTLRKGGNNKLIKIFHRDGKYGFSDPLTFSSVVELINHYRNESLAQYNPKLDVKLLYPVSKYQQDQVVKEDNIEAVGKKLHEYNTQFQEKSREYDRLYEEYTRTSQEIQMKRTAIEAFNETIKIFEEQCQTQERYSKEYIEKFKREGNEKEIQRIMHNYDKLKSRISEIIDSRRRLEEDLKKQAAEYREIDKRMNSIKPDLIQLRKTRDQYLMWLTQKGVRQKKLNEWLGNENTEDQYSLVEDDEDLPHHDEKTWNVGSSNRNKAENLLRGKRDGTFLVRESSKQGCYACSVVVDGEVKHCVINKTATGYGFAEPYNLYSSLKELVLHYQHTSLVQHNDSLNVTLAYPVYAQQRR
Sequence of CRKL SH2 domain (P46109 14-102 limits assumed): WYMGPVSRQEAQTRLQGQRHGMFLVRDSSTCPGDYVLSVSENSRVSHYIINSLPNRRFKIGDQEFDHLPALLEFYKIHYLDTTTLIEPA

LQPEXCPDPLYEd [c-Met Tyr(P)-1307]
recruitment of PIK3R (PI3KR) SH2 domains [1]: moderate recruitment | recruitment of Shp2/PTPN11 SH2 domain (Shp2/PTPN11 SH2 domain): recruit

NNYVXIDPTQLPd [c-Kit Tyr(P)-570]
recruitment of c-Src family kinase SH2 domains [2]: recruited

PAEMXDIMKTCWd [c-Kit Tyr(P)-900]
recruitment of c-Src family kinase SH2 domains [2]: recruited

PGNTXQIPRTFPd [GAB1 Tyr(P)-317]
recruitment of RASA1 SH2 domains (RASA1 SH2 domains): confirmed

PIDYXFPPQKTCd [AR Tyr(P)-553]
recruitment of PIK3R (PI3KR) SH2 domains [1]: relatively high affinity | recruitment of PLCG2 SH2 domains (PLCG2 SH2 domains): recruitment sites | recruitment of PLCG1 SH2 domains (PLCG1 SH2 domains): recruitment sites

QEANXVPMTPGTd [GAB1 Tyr(P)-472]
recruitment of PIK3R3 (PIK3R3 SH2 domains): high affinity | recruitment of PIK3R1 (PIK3R1 SH2 domains): confirmed

QQMIXDSPPSRAd [GAB1 Tyr(P)-242]
recruitment of CRK SH2 domain (CRK SH2 domain): no CRK SH2 domain interactions

QSRDXYNFPLALd [AR Tyr(P)-362]
recruitment of PIK3R (PI3KR) SH2 domains [1]: interacted; also recorded: relatively high affinity | recruitment of PLCG2 SH2 domains (PLCG2 SH2 domains): recruitment sites | interaction with SRC SH2 domain (SRC SH2 domain): interacted | recruitment of RASA1 SH2 domains (RASA1 SH2 domains): interacted | recruitment of PLCG1 SH2 domains (PLCG1 SH2 domains): interacted; also recorded: recruitment sites

SEENXVPMNPNLd [GAB1 Tyr(P)-627]
recruitment of PIK3R3 (PIK3R3 SH2 domains): high affinity | interaction with SHC1 SH2 domain (SHC1 SH2 domain): interactions were identified | recruitment of PIK3R1 (PIK3R1 SH2 domains): confirmed

SQDCXDIPRAFPd [GAB1 Tyr(P)-406]
recruitment of CRK SH2 domain (CRK SH2 domain): no CRK SH2 domain interactions | recruitment of CRKL SH2 domain (CRKL SH2 domain): CRKL SH2 domain interactions | recruitment of PLCG1 SH2 domains (PLCG1 SH2 domains): confirmed

STNEXMDMKPGVd [c-Kit Tyr(P)-721]
midpoint dissociation constants ([1]; FP saturation binding, all PIK3R SH2 domains, in words): sub-micromolar | recruitment of PIK3R (PI3KR) SH2 domains [1]: highest affinity

TDSSXCIPTAGMd [GAB1 Tyr(P)-373]
recruitment of CRK SH2 domain (CRK SH2 domain): no CRK SH2 domain interactions | recruitment of PLCG1 SH2 domains (PLCG1 SH2 domains): confirmed | interaction with SHC1 SH2 domain (SHC1 SH2 domain): interactions were identified

VITEXCCYGDLLd [c-Kit Tyr(P)-672]
recruitment of c-Src family kinase SH2 domains [2]: recruited | recruitment of CRK SH2 domain (CRK SH2 domain): recruited

VKPIXFHTQ [AR Tyr(P)-915]
recruitment of PLCG2 SH2 domains (PLCG2 SH2 domains): recruitment sites | recruitment of PLCG1 SH2 domains (PLCG1 SH2 domains): recruitment sites

VSISXDIPPTPGd [GAB1 Tyr(P)-307]
recruitment of CRK SH2 domain (CRK SH2 domain): no CRK SH2 domain interactions | recruitment of RASA1 SH2 domains (RASA1 SH2 domains): confirmed | recruitment of PLCG1 SH2 domains (PLCG1 SH2 domains): confirmed

YSGPXGDMRLETd [AR Tyr(P)-534]
recruitment of c-Src family kinase SH2 domains [2]: did not recruit | recruitment of PIK3R3 (C-terminal domain) [3]: did recruit | recruitment of PLCG1 (NC tandem domain) [4]: did recruit | recruitment across the SH2 domain panel [5]: interacted with few SH2 domains
